Measurements published in paper PMC6331719 (The EMBO Journal, 2018).

How the values were obtained:
[1] = system: duodenal biopsies from CD patients; assay: Duodenal biopsies from CD patients, CD3+CD25+ cells in lamina propria; assay type: cell-based, human; conditions: Vrx-532 20 μM, 3 h pre-incubation
[2] = system: CFTR (Caco-2 and T84 cells); assay: Iodide efflux by SPQ in intestinal epithelial cells; assay type: cell-based, human; conditions: 20 min pre-treatment with potentiator, n = 3
CFTR (Caco‐2 cells) = assay: Ussing chamber, CFTR-dependent Cl- secretion in Caco-2 cells; assay type: cell-based, human; conditions: for Protection against P31–43-mediated reduction of chloride current: pre-incubation up to 20 min, VX-770 10 μM, Vrx-532 20 μM
Summary of the method: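 Caco-2 or T84 monolayers grown on 0.4-μm Transwells to 800–1,200 Ω cm2, then mounted in Ussing chambers. Ringer both sides, 37°C, gassed with 95% O2/5% CO2. Cells pretreated 3 h with peptides (20 μg/ml) or PT gliadin (500 μg/ml), or given bath peptides (100 μM, 3–5 min) after 100 μM amiloride. VX-770 10 μM for 5 min. Forskolin 20 μM; peak CFTRinh172-sensitive Isc.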

Caco‐2 cells [3] = assay: Endosomal trafficking markers, Caco-2 cells; assay type: cell-based, human; conditions: for Protection from P31–43 effects on BECN1, hVps34, UVRAG, Rab5, Rab7: Caco-2, pre-incubation with potentiator
Summary of the method: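 Endosomal fractions isolated from treated and untreated Caco-2 cells. Rab5 and Rab7 immunoblotted, with EEA-1 as loading control. Densitometry reported as mean ± SD of triplicate independent experiments. Potentiator VX-770 used at 10 μM.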

CFTR (Caco-2 cells) = assay: CFTR stability, ubiquitination and plasma membrane level, Caco-2 cells; assay type: cell-based, human; conditions: Caco-2, pre-incubation with potentiator, 24 h
Summary of the method: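 Caco-2 cells homogenised and spun at 2,300 × g for 15 min, then 16,000 × g for 1 h at 4°C. The membrane pellet was solubilised in Tris–HCl pH 7.4/EDTA buffer with 1% Triton X-100 and spun at 60,000 × g for 1 h to give the plasma-membrane fraction. Fraction used for IP or immunoblot against CFTR, ubiquitin, CHIP and related markers. Potentiator VX-770 at 10 μM.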

Caco‐2 cells [4] = assay: F-actin confocal staining, Caco-2 cells; assay type: cell-based, human; conditions: Caco-2, 24 h, VX-770
NOD‐DQ8 mice = assay: Gliadin-challenged NOD-DQ8 mice; assay type: in vivo, mouse; conditions: gliadin 4 weeks, VX-770 i.p.
Summary of the method: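 NOD.[…] AB0null mice expressing HLA-DQ8 (congenic NOD background), 10 per group. Oral gliadin or vehicle for 4 weeks: 5 mg daily for 1 week, then 5 mg thrice weekly for 3 weeks. VX-770 given intraperitoneally 15 min before each gliadin challenge.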

wild‐type mouse CFTR = conditions: ref Cui & McCarty, 2015; Cui et al, 2016; Zeng et al, 2017; cited from earlier work
celiac PBMC [5] = assay: Caco-2 / celiac PBMC bidimensional co-culture, cytokine release; assay type: cell-based, human; conditions: VX-770, P < 0.01
[6] = system: BALB/c mice small intestine; assay: Small intestine protein markers; assay type: in vivo, mouse; conditions: VX-770 i.p. prior to gliadin
celiac PBMC [7] = assay: Caco-2 CFTR-KO / celiac PBMC co-culture, cytokine release; assay type: cell-based, human; conditions: VX-770, P31–43 and P57–68 challenge
BALB/c mice = assay: Intestinal permeability; assay type: in vivo, mouse; conditions: VX-770 i.p. prior to gliadin, 4 weeks
Summary of the method: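 BALB/c mice kept ≥3 generations on a gluten-free diet were gavaged with gliadin (5 mg daily for 1 week, then thrice weekly for 3 weeks) ± intraperitoneal VX-770 15 min before; n = 10 per group. FITC-D4000 (600 mg/kg) was gavaged, and cardiac blood taken 1 h later. Plasma was diluted 1:1 in PBS and read at ex 485/em 528 nm against standards (50–0.312 μg/ml). Values are means ± SD of triplicate pooled samples.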

IL‐15 (Caco‐2 cells) [8] = assay: IL-15 in lower compartment of bidimensional culture; assay type: cell-based, human; conditions: VX-770, P < 0.001 vs. peptide combination
NOD mice = assay: Gliadin-challenged NOD mice; assay type: in vivo, mouse; conditions: gliadin after diabetes onset, VX-770 i.p.
Summary of the method: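 Female NOD mice with diabetes (blood glucose > 250 mg/dl, monitored weekly) were used at 12–13 weeks. They were challenged orally with gliadin for 4 consecutive weeks. VX-770 was given intraperitoneally 15 min before each challenge. n = 10 mice per group.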

IL‐15 (Caco‐2 cells) [9] = assay: IL-15 production; assay type: cell-based, human; conditions: Caco-2, VX-770 pre-treatment, P < 0.001
Caco‐2CFTR‐KO cells = assay: IL-15 production and ERK1/2 phosphorylation, Caco-2 CFTR-KO cells; assay type: cell-based, human
CFTR [10] = assay: Co-immunoprecipitation of CFTR with biotinylated peptide, Caco-2 cells; assay type: binding, human; conditions: short pre-incubation, Caco-2
[11] = system: CFTR (small intestine, BALB/c mice); assay: Ussing chamber, small intestine of BALB/c mice; assay type: in vivo, mouse; conditions: VX-770 i.p. 15 min prior to gliadin, 4 weeks
Summary of the method: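 BALB/c mice on a gluten-free diet for ≥3 generations were given oral gliadin (5 mg daily for 1 week, then thrice weekly for 3 weeks) ± VX-770; n = 10 per group. Small intestine tissue was mounted in Ussing chambers with identical Ringer on both sides, at 37°C, stirred and gassed with 95% O2/5% CO2.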

Caco‐2 cells [12] = assay: Epithelial stress / innate immune markers by immunoblot, Caco-2 cells; assay type: cell-based, human
CFTR [13] = assay: Proximity ligation assay CFTR / P31–43, Caco-2 cells; assay type: binding, human; conditions: short pre-incubation
Summary of the method: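 Caco-2 cells were pre-incubated up to 20 min with VX-770 (10 μM), then exposed to P31–43. Cells were fixed in 4% PFA for 15 min at room temperature and blocked with 0.1% Triton X-100/0.5% BSA. Primary antibodies were applied overnight at 4°C and Duolink probes (1:5) for 1 h at 37°C. Ligation, rolling-circle amplification, red detection and DAPI counterstain followed.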

TG2 = TG2 activity and TG2-catalysed crosslinking in Caco-2 cells; assay type: cell-based, human; conditions: Caco-2, Ca2+ pulse, BAP incorporation
TG2 and CFTR = assay: Co-immunoprecipitation of TG2 and CFTR, Caco-2 cells; assay type: cell-based, human; conditions: Caco-2, pre-treatment
[14] = system: BALB/c mice small intestine; assay: Small intestine cytokine protein levels; assay type: in vivo, mouse; conditions: VX-770 i.p. prior to gliadin
Summary of the method: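 BALB/c mice kept gluten-free for at least three generations, 10 weeks old, at least 10 per group. Oral gliadin or vehicle for 4 weeks (5 mg daily for 1 week, then thrice weekly for 3 weeks). Small-intestine homogenates assayed for IL-10 and TGF-β by ELISA, read in triplicate at 450 nm. Values normalised to Bradford protein.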

[15] = system: BALB/c mice small intestine; assay: Small intestine transcript levels, BALB/c mice; assay type: in vivo, mouse; conditions: VX-770 i.p. prior to gliadin

SMILES: Cc1ccc(O)c(-c2cc(-c3ccccc3)n[nH]2)c1 [Vrx‐532]
- Abrogation of gliadin-peptide-induced CD3+CD25+ cell increase [1]: highly effective in abrogating these effects of gliadin peptides
- Protection of iodide efflux against P31–43 [2]: protecting intestinal epithelial cells against P31–43‐mediated CFTR inhibition
- Protection against P31–43-mediated reduction of chloride current (CFTR (Caco‐2 cells)): prevented
- Protection from P31–43 effects on BECN1, hVps34, UVRAG, Rab5, Rab7 (Caco‐2 cells [3]): counteracted
- Prevention of P31–43 effects on CFTR stability / plasma membrane level (CFTR (Caco-2 cells)): prevented

SMILES: CC(C)(C)c1cc(C(C)(C)C)c(NC(=O)c2c[nH]c3ccccc3c2=O)cc1O [VX‐770]
- Formation of F-actin stress fibers induced by P31–43 (Caco‐2 cells [4]): negated the capacity of P31–43 to induce the formation of F‐actin stress fibers
- Protective effects in NOD-DQ8 mice (NOD‐DQ8 mice): in NOD‐DQ8 mice as well
- Potentiation of wild-type mouse CFTR channel function (wild‐type mouse CFTR): potentiate the ion channel function of wild‐type mouse CFTR
- IL-10 levels (celiac PBMC [5]): increased IL‐10 levels
- Prevention of IFN-γ production (celiac PBMC [5]): prevented the production of IFN‐γ by PT gliadin or peptide combination
- NKG2D upregulation on intraepithelial lymphocytes [6]: counteracted
- NLRP3 expression [6]: counteracted gliadin‐induced NLRP3 expression
- TG2 protein levels [6]: opposed the ability of gliadin to increase TG2 protein levels
- NHERF-1 depletion ([6]; 4 weeks): abrogated the depletion of NHERF‐1
- Prevention of IFN-γ production with Caco-2 CFTR-KO (celiac PBMC [7]): failed to prevent the production of IFN‐γ by celiac PBMC
- Intestinal permeability (BALB/c mice): prevented the gliadin‐induced increase in intestinal permeability
- Prevention of IL-15 accumulation (IL‐15 (Caco‐2 cells) [8]): prevented by VX‐770
- Protective effects in NOD mice (NOD mice): protective effects of VX‐770 were confirmed in NOD mice
- P31–43-induced IL-15 production (IL‐15 (Caco‐2 cells) [9]): prevented the P31–43‐induced production of IL‐15
- IL-15 expression and ERK1/2 phosphorylation in CFTR-KO cells (Caco‐2CFTR‐KO cells): failed to modulate both IL‐15 expression and ERK1/2 phosphorylation in Caco‐2CFTR‐KO cells
- Protection of iodide efflux against P31–43 [2]: protecting intestinal epithelial cells against P31–43‐mediated CFTR inhibition
- Effect of VX-770 on P31–43 interaction with CFTR (co-immunoprecipitation) (CFTR [10]): abolished the interaction of P31–43 with CFTR
- Effect of VX-770 on chloride current when added after P31–43 (CFTR (Caco‐2 cells); P31–43 100 μM then VX-770 10 μM then Fsk): poorly active
- Protection against P31–43-mediated reduction of chloride current (CFTR (Caco‐2 cells)): prevented
- CFTR function and protein expression, gliadin-sensitive mice [11]: prevented the gliadin‐induced decrease in CFTR function (Fig 5A) and protein expression
- Prevention of P31–43-induced NF-κB p65 translocation, NLRP3 expression, caspase-1 cleavage (Caco‐2 cells [12]; Caco-2, VX-770): prevented additional pro‐inflammatory P31–43 effects
- Protection from P31–43-induced epithelial stress (PPARγ, phERK1/2, HSP70) (Caco‐2 cells [12]; Caco-2, pre-incubation with VX-770): protected Caco‐2 cells from signs of P31–43‐induced epithelial stress
- Effect of VX-770 on P31–43 interaction with CFTR (proximity ligation assay) (CFTR [13]): abolished the interaction of P31–43 with CFTR
- Effect on TG2-mediated transamidation reactions itself (TG2): no impact on TG2‐mediated transamidation reactions
- P31–43-mediated increase in CD71 cell surface expression (Caco‐2 cells [3]; Caco-2): blocked the P31–43‐mediated increase in the cell surface expression of transferrin receptor
- Protection from P31–43 effects on BECN1, hVps34, UVRAG, Rab5, Rab7 (Caco‐2 cells [3]): counteracted
- P31–43-induced CD71–SIgA interaction (Caco‐2 cells [3]; Caco-2 pre-incubated with SIgA 1 h at 4°C): abrogated the ability of P31–43 to increase the interaction of CD71 with SIgA
- Prevention of P31–43 effects on CFTR stability / plasma membrane level (CFTR (Caco-2 cells)): prevented
- Prevention of P31–43-induced TG2–CFTR interaction (TG2 and CFTR): abolished the P31–43‐induced interaction of TG2 and CFTR
- IL-10 and TGF-β production [14]: improved IL‐10 and TGF‐β production
- IL-21 expression [14]: inhibited the gliadin‐induced expression of IL‐21
- IL-15, IL-17A and IFN-γ mRNA and protein ([14]; P < 0.001): prevented the gliadin‐induced upregulation of IL‐15, IL‐17A, and IFN‐γ mRNA
- Rorc and Tbet [15]: downregulated upon VX‐770 treatment
